Assay results: ChEMBL document CHEMBL1148290, “Synthesis of flexible sulfur-containing heteroarotinoids that induce apoptosis and reactive oxygen species with discrimination between malignant and benign cells” (2004)

Key:
Assay type in all cases: functional
SK-OV-3 [1] = assay: Potency of compound was determined from ability to inhibit the growth of ovarian carcinoma SK-OV-3 cell line
Procedure, shortened: (§1)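 Cells seeded at 1000 cells/well; next day retinoids added from DMSO stocks (DMSO ≤0.01% final; solvent-only controls) to final 1, 4, 7 and 10 μM, handled under subdued light. After 3 days, living cells quantitated by MTS/PMS reduction read at OD490 in linear range (0.1–0.6); triplicate wells averaged, percent growth inhibition calculated versus solvent controls.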

OVCAR-3 [2] = assay: Efficacy is growth inhibition activity at 10 uM concentration relative to the maximum activity observed for 4-HPR with OVCAR-3 cell line; procedure, shortened: as §1
Caov-3 cell line [3] = assay: Potency of compound was determined from ability to inhibit the growth of ovarian carcinoma cell line Caov-3; procedure, shortened: as §1
OVCAR-3 [4] = assay: Potency of compound was determined from ability to inhibit the growth of ovarian carcinoma OVCAR-3 cell line; procedure, shortened: as §1
Caov-3 cell line [5] = assay: Efficacy is growth inhibition activity at 10 uM concentration relative to the maximum activity observed for 4-HPR with Caov-3 cell line; procedure, shortened: as §1
SK-OV-3 [6] = assay: Efficacy is growth inhibition activity at 10 uM concentration relative to the maximum activity observed for 4-HPR with SK-OV-3 cell line; procedure, shortened: as §1

## CCOC(=O)c1ccc(N/C(S)=N/c2ccc3c(c2)C(C)(C)CC(C)(C)S3)cc1
SK-OV-3 [1]
  Potency: 3.9 µM
OVCAR-3 [2]
  Efficacy: 133.8%
Caov-3 cell line [3]
  Potency: 4.6 µM
OVCAR-3 [4]
  Potency: 3.9 µM
Caov-3 cell line [5]
  Efficacy: 38.1%
SK-OV-3 [6]
  Efficacy: 64.9%

## CCOC(=O)c1ccc(NC(=O)Nc2ccc3c(c2)C(C)(C)CC(C)(C)S3)cc1
SK-OV-3 [1]
  Potency: 4.1 µM
OVCAR-3 [2]
  Efficacy: 160.4%
Caov-3 cell line [3]
  Potency: 7 µM
OVCAR-3 [4]
  Potency: 3.9 µM
Caov-3 cell line [5]
  Efficacy: 63.7%
SK-OV-3 [6]
  Efficacy: 71.8%

## Cc1cc([N+](=O)[O-])ccc1/N=C(\S)Nc1ccc2c(c1)C(C)(C)CC(C)(C)S2
SK-OV-3 [1]
  Potency: 3.9 µM
OVCAR-3 [2]
  Efficacy: 149.5%
Caov-3 cell line [3]
  Potency: 7.4 µM
OVCAR-3 [4]
  Potency: 3.7 µM
Caov-3 cell line [5]
  Efficacy: 52.1%
SK-OV-3 [6]
  Efficacy: 78.4%

## Cc1cc2c(cc1/N=C(\S)Nc1ccc(S(N)(=O)=O)cc1)C(C)(C)CC(C)(C)S2
SK-OV-3 [1]
  Potency: 6.9 µM
OVCAR-3 [2]
  Efficacy: 90%
Caov-3 cell line [3]
  Potency: 0.9 µM
OVCAR-3 [4]
  Potency: 4.4 µM
Caov-3 cell line [5]
  Efficacy: 30.3%
SK-OV-3 [6]
  Efficacy: 67.7%

## CC1=C(/C=C/C(C)=C/C=C/C(C)=C/C(=O)Nc2ccc(O)cc2)C(C)(C)CCC1 [FENRETINIDE]
SK-OV-3 [1]
  Potency: 8.2 µM
OVCAR-3 [2]
  Efficacy: 100%
Caov-3 cell line [3]
  Potency: 3.7 µM
OVCAR-3 [4]
  Potency: 6.9 µM
Caov-3 cell line [5]
  Efficacy: 100%
SK-OV-3 [6]
  Efficacy: 100%

## CC1(C)CC(C)(C)c2cc(NC(=S)Nc3ccc([N+](=O)[O-])cc3)ccc2S1 [SHETA-2]
SK-OV-3 [1]
  Potency: 0.2 µM
OVCAR-3 [2]
  Efficacy: 155.2%
Caov-3 cell line [3]
  Potency: 3.7 µM
OVCAR-3 [4]
  Potency: 1 µM
Caov-3 cell line [5]
  Efficacy: 89.2%
SK-OV-3 [6]
  Efficacy: 69.1%

## CCOC(=O)c1ccc(N/C(S)=N/c2cc3c(cc2C)SC(C)(C)CC3(C)C)cc1
SK-OV-3 [1]
  Potency: 4.4 µM
OVCAR-3 [2]
  Efficacy: 114.4%
Caov-3 cell line [3]
  Potency: 4 µM
OVCAR-3 [4]
  Potency: 4.4 µM
Caov-3 cell line [5]
  Efficacy: 37.4%
SK-OV-3 [6]
  Efficacy: 85.4%

## CC1(C)CC(C)(C)c2cc(N/C(S)=N/c3ccc(S(N)(=O)=O)cc3)ccc2S1
SK-OV-3 [1]
  Potency: 7.8 µM
OVCAR-3 [2]
  Efficacy: 74.1%
Caov-3 cell line [3]
  Potency: 7 µM
OVCAR-3 [4]
  Potency: 4.4 µM
Caov-3 cell line [5]
  Efficacy: 16.7%
SK-OV-3 [6]
  Efficacy: 50.5%

## CCOC(=O)c1ccc(NC(=O)Nc2cc3c(cc2C)SC(C)(C)CC3(C)C)cc1
SK-OV-3 [1]
  Potency: 7.2 µM
OVCAR-3 [2]
  Efficacy: 107%
Caov-3 cell line [3]
  Potency: 10.2 µM
OVCAR-3 [4]
  Potency: 4.7 µM
Caov-3 cell line [5]
  Efficacy: 54.9%
SK-OV-3 [6]
  Efficacy: 75.7%
